Compound activity (PubChem BioAssay)
CXCR6 block = CXCR6 (human) receptor inhibition; O00574; CHO-K1 PathHunter CXCR6 beta-arrestin, luminescence; inhibition, % at 20 µM; actives 0.36% (n = 360,000); AID 602244; in the data active means inhibition above about 34%, passing the limit was not always enough;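 further: antagonist mode with CXCL16 agonist at 10 nM final; 0% = 10 nM CXCL16 with DMSO and 100% = unstimulated wells without agonist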
B2AR ag = agonists of human beta-2 adrenergic receptor inducing internalization | response, % (concentration not given with the values) | actives 0.43% (n = 340,000) | P07550 | AID 504454 | Am2.2-beta2AR cells, FAP receptor internalization, flow cytometry;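 active means response above a set limit, near 3 SD of response in nonfluorescent compounds, cut at about 42% in these data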
PfG6PD inh = PfG6PD (Plasmodium falciparum) enzyme inhibition; actives 0.78% (n = 350,000); inhibition, % at 20 µM; PfGluPho enzyme, NADPH resazurin-diaphorase fluorescence;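 active means inhibition reaching at least a set limit at 20 µM in the primary screen, cut at about 59% in these data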;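 further: 0% = DMSO wells with substrate and 100% = DMSO wells lacking glucose-6-phosphate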
CCR6 antagonist = blocks CCL20-driven beta-arrestin recruitment at human CCR6; P51684; CHO-K1 CCR6 PathHunter beta-arrestin, luminescence, CCL20-stimulated; inhibition, % at 20 µM; actives 0.49% (n = 340,000); AID 493098;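 active means compounds whose inhibition of the agonist-driven luminescence signal at 20 µM reaches about 50%, limit read from the data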;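 further: cells stimulated with CCL20 at 14 nM final; plate controls were DMSO with CCL20 for no effect and DMSO without agonist for full effect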
Target sequence (P51684 whole entry, looked up): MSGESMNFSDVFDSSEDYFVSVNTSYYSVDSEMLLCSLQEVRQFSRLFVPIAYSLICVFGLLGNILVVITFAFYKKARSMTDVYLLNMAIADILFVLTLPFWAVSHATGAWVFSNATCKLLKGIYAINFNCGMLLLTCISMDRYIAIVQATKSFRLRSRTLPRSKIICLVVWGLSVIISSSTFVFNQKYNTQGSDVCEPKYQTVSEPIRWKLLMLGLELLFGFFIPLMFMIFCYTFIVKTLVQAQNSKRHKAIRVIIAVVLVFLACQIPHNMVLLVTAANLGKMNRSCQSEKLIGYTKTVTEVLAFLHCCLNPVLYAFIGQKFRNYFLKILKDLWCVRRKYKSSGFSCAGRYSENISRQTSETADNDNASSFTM
APJ antagonist = APJ receptor antagonism. P35414. inhibition, % at 20 µM. CHO-K1 APJ beta-arrestin complementation, luminescence. AID 2521. actives 0.32% (n = 330,000);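 active means inhibition above about 40% at 20 µM, limit read from the data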;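 further: cells challenged with 10 nM apelin-13 agonist together with compound; plate controls were apelin-13 plus DMSO wells for no effect and DMSO wells lacking apelin-13 for full effect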
APJ agonist = APJ receptor agonism. CHO-K1 APJ PathHunter beta-arrestin, luminescence; 0% DMSO wells, 100% apelin. AID 2520. actives 0.11% (n = 330,000). activation, % at 20 µM. P35414;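 active means activation more than six SD over the plate average, tested at 20 µM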;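 further: 0% = DMSO alone and 100% = apelin-13 at 10 nM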
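Test system: CHO-K1 APJ beta-arrestin complementation cell line | Compound: Single test compound dose, 20 µM final, 1% DMSO | Incubation: Compound 90 min 25 °C, reagent 1 h | Measured by: beta-gal luminescence | Read-out basis: APJ–arrestin association signal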
PfGluPho conf = confirmation of Plasmodium falciparum G6PD inhibitors; shares compounds with PfG6PD inh; recombinant PfGluPho, NADPH-diaphorase-resazurin fluorescence; inhibition, % at 20 µM; actives 34% (n = 2,400); AID 504753;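 active means inhibition of at least 50% at 20 µM in any single replicate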;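 further: 0% = DMSO with substrate and 100% = DMSO lacking glucose-6-phosphate substrate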
Diaphorase 10uM = inhibits diaphorase or oxidizes, flagging false PfG6PD hits; shares compounds with PfG6PD inh; diaphorase-coupled resazurin reduction, fluorescence, NADPH 10 uM; inhibition, % at 20 µM; actives 39% (n = 820); AID 504862;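 active means average inhibition reaching 50% or more with the compound at 20 µM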;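 further: resorufin red fluorescence formed as diaphorase reduces resazurin using NADPH; 0% = DMSO with enzyme and 100% = DMSO without enzyme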
Diaph ctr 30uM = inhibits diaphorase or oxidizes, flagging false PfG6PD hits | shares compounds with PfG6PD inh | Diaphorase/resazurin coupled assay, resorufin fluorescence, 30 uM NADPH | inhibition, % at 20 µM | actives 29% (n = 820);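 active means inhibition averaging 50% or more, tested at 20 µM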;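 further: 0% = DMSO with enzyme and 100% = DMSO wells lacking diaphorase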
* marks the source's active call; other numbers are inactive results. Sampled rows, rich in hits. Any-hit rate of the full collection: about 1.7%.

Results for Nc1ccc2nc(-c3ccccc3)c(-c3ccccc3)nc2c1 ?
CXCR6 block: 0; B2AR ag: 10; PfG6PD inh: 79*; CCR6 antagonist: 26; APJ antagonist: -86; APJ agonist: 8; PfGluPho conf: -1

How did CCOc1ccc(Br)cc1S(=O)(=O)NC1=NCCCCC1 do in these assays?
CXCR6 block: 4; B2AR ag: -1; PfG6PD inh: -7; CCR6 antagonist: 1; APJ antagonist: 4; APJ agonist: -2

Results for N#Cc1c(NC(=O)c2ccccc2)sc2c1CCCCC2 ?
CXCR6 block: 14; B2AR ag: -1; PfG6PD inh: 3; CCR6 antagonist: 29; APJ antagonist: 12; APJ agonist: -5

What do the screens show for `O=C1S/C(=C/c2ccc(N3CCOCC3)o2)C(=O)N1Cc1c(F)cccc1Cl`?
CXCR6 block: 9; B2AR ag: -645; PfG6PD inh: 48; CCR6 antagonist: 26; APJ antagonist: 22; APJ agonist: -3

What do the screens show for `O=C(CN1CCN(c2ccc(O)cc2)CC1)NCC(=O)Nc1ccc(F)c(F)c1F`?
CXCR6 block: -8; B2AR ag: -4; PfG6PD inh: 67*; CCR6 antagonist: 1; APJ antagonist: -13; APJ agonist: -2; PfGluPho conf: 33

Results for Cc1ccc(/C=C/C(=O)N2CCc3ccccc32)o1 ?
CXCR6 block: 10; B2AR ag: -1; PfG6PD inh: 85*; CCR6 antagonist: 30; APJ antagonist: 20; APJ agonist: 0; PfGluPho conf: 10

Results for CCOC(=O)Cc1csc(NC(=O)c2cc3c(s2)CCCC3)n1 ?
CXCR6 block: -5; PfG6PD inh: 6; CCR6 antagonist: -1; APJ antagonist: -17; APJ agonist: -4

Results for Cc1cccc(/C=N\NC(=O)c2sccc2-n2cccc2)c1 ?
CXCR6 block: 5; B2AR ag: 7; PfG6PD inh: 71*; CCR6 antagonist: 30; APJ antagonist: 9; APJ agonist: 0; PfGluPho conf: 42

How did Cc1ccc(O)c(N=Cc2cccs2)c1 do in these assays?
CXCR6 block: -8; B2AR ag: -6; PfG6PD inh: 71*; CCR6 antagonist: -4; APJ antagonist: 16; APJ agonist: 0; PfGluPho conf: 45

What do the screens show for `COc1ccc(-c2noc(CCC(=O)Nc3cccc(C)c3)n2)cc1`?
CXCR6 block: -4; B2AR ag: -6; PfG6PD inh: -1; CCR6 antagonist: 4; APJ antagonist: -8; APJ agonist: 4

What do the screens show for `Cc1cc([N+](=O)[O-])ccc1NC(=S)NC(=O)Cc1ccccc1`?
CXCR6 block: 23; B2AR ag: -24; PfG6PD inh: 4; APJ antagonist: 20; APJ agonist: -13

Results for CCC(=O)c1ccc(OCC(=O)NNC(=O)c2cc(C)oc2C)cc1 ?
CXCR6 block: -2; B2AR ag: -2; PfG6PD inh: -27; CCR6 antagonist: 6; APJ antagonist: 2; APJ agonist: -3

How did COC(=O)c1ccc2nc(Nc3nc4ccc(F)cc4s3)sc2c1 do in these assays?
CXCR6 block: -10; B2AR ag: -1; PfG6PD inh: 7; CCR6 antagonist: -16

What do the screens show for `Cc1ccc2nc(SCc3nnc(-c4ccccc4)o3)[nH]c2c1`?
CXCR6 block: 1; B2AR ag: -1; PfG6PD inh: 49; CCR6 antagonist: 1; APJ antagonist: -1; APJ agonist: -3

Results for COc1cccc(/C=C2\C(=O)N(c3cccc(C)c3)C(=O)c3ccccc32)c1 ?
CXCR6 block: -10; B2AR ag: 9; PfG6PD inh: 7; CCR6 antagonist: 14; APJ antagonist: 9; APJ agonist: 0

Results for COc1ccccc1NC(=O)Nc1sccc1-c1nc2ccccc2s1 ?
CXCR6 block: -4; B2AR ag: -7; PfG6PD inh: 78*; CCR6 antagonist: 10; APJ antagonist: 1; APJ agonist: -2; PfGluPho conf: 22

What do the screens show for `CC(=Cc1cccs1)C(=O)c1ccccc1`?
CXCR6 block: 4; PfG6PD inh: 0

How did Cc1ccc(/C=C/C(=O)NCCc2ccccc2)o1 do in these assays?
CXCR6 block: 7; B2AR ag: -4; PfG6PD inh: 75*; CCR6 antagonist: 83*; APJ antagonist: 15; APJ agonist: -3; PfGluPho conf: 15

How did COC(=O)c1cc(Nc2cc(C)c3c(O)cccc3n2)cc(C(=O)OC)c1 do in these assays?
CXCR6 block: -5; B2AR ag: 24; PfG6PD inh: 2; CCR6 antagonist: 1; APJ antagonist: -11; APJ agonist: 1

What do the screens show for `CC1=C(C(=O)N(C(C)C)C(C)C)CC(CC(=O)NCCN2CCOCC2)C(=O)N1Cc1ccccc1` (stereo unspecified)?
CXCR6 block: -2; PfG6PD inh: -21

How did O=C1/C(=C/Nc2cccc([N+](=O)[O-])c2)CCc2ccccc21 do in these assays?
CXCR6 block: 1; B2AR ag: -7; PfG6PD inh: 67*; CCR6 antagonist: 25; APJ antagonist: -43; APJ agonist: 6; PfGluPho conf: 35

Results for COc1cc(/C=C2\SC(c3ccccc3)=NC2=O)cc(Cl)c1O ?
CXCR6 block: 37; B2AR ag: -3; PfG6PD inh: 61*; CCR6 antagonist: 74*; PfGluPho conf: 46

How did CC(C)NC(=O)Cn1c(=O)n(CC(=O)N2CCCCC2)c(=O)c2sccc21 do in these assays?
CXCR6 block: 6; B2AR ag: -8; PfG6PD inh: 12; CCR6 antagonist: -10; APJ antagonist: 14; APJ agonist: -4

Results for COc1ccc(N2C(=NC(=O)C3CCCCC3)SC3CS(=O)(=O)CC32)cc1OC (stereo unspecified) ?
CXCR6 block: 2; B2AR ag: -2; PfG6PD inh: 0; CCR6 antagonist: 0; APJ antagonist: 1; APJ agonist: -3

How did Cc1ccc(Nc2cc(C)c3c(O)cccc3n2)cc1C do in these assays?
CXCR6 block: -12; B2AR ag: 7; PfG6PD inh: 125*; CCR6 antagonist: -6; APJ antagonist: -17; APJ agonist: -7; PfGluPho conf: 36
